We go through 13 compounds from ChEMBL document CHEMBL2321650, “Novel HldE-K inhibitors leading to attenuated Gram negative bacterial virulence” (J Med Chem, 2013).

≈ marks a conversion by molar mass, not a printed value. Calls of active or inactive are those of the source. The rule behind the calls is not given here. Bounds are passed on as bounds.

In data set [1] the test system is Escherichia coli. As to the kind of experiment: Antimicrobial activity against tolC-deficient Escherichia coli O18:K1:H7 after overnight incubation in presence of erythromycin. Type of data set: functional. In short, it runs like this: (§1)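 Broth microdilution MIC in cation-adjusted MHB, final inoculum 5 × 10⁵ CFU/mL from early-to-log preculture; serial compound dilutions in 2% DMSO, overnight at 35 °C, growth scored visually. Each strain tested with and without erythromycin (1 μg/mL for K12 ΔacrAB ΔtolC, 8 μg/mL for K1 wild type, 1 μg/mL for K1 ΔtolC).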

Data set [2] deals with Escherichia coli. As to the kind of experiment: Antimicrobial activity against acrAB, tolC-deficient Escherichia coli str. K-12 substr. MG1655 after overnight incubation in presence of erythromycin. Format: functional. A digest of the protocol:
as §1

The nature of data set [3]: Inhibition of Escherichia coli O18:K1 C7 ribokinase expressed in Escherichia coli BL21 using D-ribose as substrate incubated for 30 mins prior to substrate addition measured after 30 mins by luminescence assay. A digest of the protocol:
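Ribokinase run as the HldE kinase assay: purified E. coli ribokinase at 0.6 nM, 3 μM D-ribose, 3 μM ATP. Inhibitor preincubated 30 min, reaction run 30 min at room temperature, luciferase luminescence read-out, IC50 from 6−10 concentrations.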

A short description of data set [4]: Inhibition of Serratia marcescens NEM017811 hldE-K expressed in Escherichia coli BL21 using beta-heptose 7-phosphate as substrate incubated for 30 mins prior to substrate addition measured after 30 mins by luminescence assay. In short, it runs like this:
(§2)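 HldE kinase luminescence assay as for E. coli, with enzyme at 20 nM for K. pneumoniae, 20 nM for N. meningitidis and 10 nM for S. marcescens. Heptose 7-phosphate and ATP each at 0.2 μM; 30 min preincubation and 30 min reaction at room temperature.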

The next data set relates to Klebsiella pneumoniae. As to the kind of experiment: Inhibition of Klebsiella pneumoniae ATCC 700603 hldE-K expressed in Escherichia coli BL21 using beta-heptose 7-phosphate as substrate incubated for 30 mins prior to substrate addition measured after 30 mins by luminescence assay. The note with it: ATCC 700603, BL21. In short, it runs like this: as §2
Data set [5] concerns Escherichia coli. As to the kind of experiment: Antimicrobial activity against tolC-deficient Escherichia coli O18:K1:H7 after overnight incubation in absence of erythromycin. Type of data set: functional. In short, it runs like this:
as §1

The nature of data set [6]: Inhibition of Escherichia coli O18:K1 C7 hldE-K expressed in Escherichia coli BL21 using beta-heptose 7-phosphate as substrate incubated for 30 mins prior to substrate addition measured after 30 mins by luminescence assay. A digest of the protocol:
(§3)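 E. coli HldE (His-tagged, IPTG-induced, Ni-NTA-purified), 3 nM, preincubated 30 min at room temperature with inhibitor in Hepes pH 7.5, MnCl₂, KCl, 0.012% Triton-X100, DTT, MBP. Reaction with 0.2 μM heptose 7-phosphate and 0.2 μM ATP, 30 min at room temperature. Remaining ATP read by luciferase/luciferin luminescence; 6−10 concentrations fitted to a Langmuir model for IC50.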

For data set [7], the system named is Escherichia coli. As to the kind of experiment: Antimicrobial activity against acrAB, tolC-deficient Escherichia coli str. K-12 substr. MG1655 after overnight incubation in absence of erythromycin. Type of data set: functional. A digest of the protocol:
as §1

A short description of data set [8]: Inhibition of Neisseria meningitidis 2C43 hldE-K expressed in Escherichia coli BL21 using beta-heptose 7-phosphate as substrate incubated for 30 mins prior to substrate addition measured after 30 mins by luminescence assay. A digest of the protocol:
as §2

Data set [9] has as its system Escherichia coli. As to the kind of experiment: Antimicrobial activity against wild type Escherichia coli O18:K1:H7 after overnight incubation. Type of data set: functional. A digest of the protocol:
as §1

Data set [10] deals with Escherichia coli. As to the kind of experiment: Antimicrobial activity against hldE-deficient Escherichia coli O18:K1:H7 after overnight incubation. Type of data set: functional.
For the next data set, the system named is HepG2. As to the kind of experiment: Cytotoxicity against human HepG2 cells after overnight incubation by one cell proliferation assay. Format: cell-based. In short, it runs like this:
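HepG2 cells at 2 × 10⁴ per well in EMEM with 10% FBS, grown overnight at 37 °C in 5% CO₂. Medium then replaced by compound dilutions in medium with 2% DMSO for overnight incubation. Viability read by CellTiter Aqueous One MTS absorbance at 490 nm.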

Data set [11] has as its system Escherichia coli. As to the kind of experiment: Inhibition of Escherichia coli O18:K1 C7 hldE-K expressed in Escherichia coli BL21 using D-manno-heptose 7-phosphate as substrate incubated for 30 mins prior to substrate addition measured after 30 mins by luminescence assay. In short, it runs like this:
as §3

The nature of data set [12]: Competitive reversible inhibition of Escherichia coli O18:K1 C7 hldE-K expressed in Escherichia coli BL21 using D-manno-heptose 7-phosphate as substrate incubated for 30 mins prior to substrate addition measured after 30 mins by double reciprocal plot analysis in presence of ATP. In short, it runs like this: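 ATP competition on E. coli HldE-K at 2 μM D-manno-heptose 7-phosphate with varied ATP. Initial velocities read by luciferase luminescence and analysed as a double reciprocal plot of 1/v versus 1/[ATP].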

For data set [13], the system named is Escherichia coli. As to the kind of experiment: Inhibition of Escherichia coli O18:K1 C7 hldE-K expressed in Escherichia coli BL21 using beta-heptose 7-phosphate as substrate incubated for 30 mins prior to substrate addition measured after 30 mins by luminescence assay in presence of Triton-X 100. A digest of the protocol: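 E. coli HldE kinase luminescence assay with Triton-X100 at 100 μM to 1 mM added to test for promiscuous, aggregation-type inhibition. Otherwise 3 nM enzyme, 30 min inhibitor preincubation, and 30 min reaction with heptose 7-phosphate and ATP at room temperature.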

The subject of data set [14] is Escherichia coli. As to the kind of experiment: Antimicrobial activity against tolC-deficient Escherichia coli O18:K1:H7 assessed as inhibition of LPS synthesis at 16 ug/mL after 5 hrs by silver staining-based electrophoretic analysis. Format: functional, organism-based. In short, it runs like this:
(§4)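 Exponential LB cultures diluted to 5 × 10⁵ CFU/mL, incubated with compound (from water/DMSO 50/50) at 37 °C about 5 h to OD 0.2−0.4. OD-normalized pellets were PBS-washed, SDS-denatured at 95−100 °C, proteinase K-treated 1 h at 55 °C, and run on 16% SDS-PAGE with silver staining. The lowest dose yielding Re-LPS was recorded.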

Data set [15] deals with Escherichia coli. As to the kind of experiment: Antimicrobial activity against acrAB, tolC-deficient Escherichia coli str. K-12 substr. MG1655 assessed as inhibition of LPS synthesis at 2 ug/mL after 5 hrs by silver staining-based electrophoretic analysis. Type of data set: functional. A digest of the protocol:
as §4

The subject of data set [16] is Escherichia coli. As to the kind of experiment: Antimicrobial activity against acrAB, tolC-deficient Escherichia coli str. K-12 substr. MG1655 after 18 to 22 hrs. Format: functional.

Take `O=C(O)COc1ccc2sc(CNc3nncc(-c4c(Cl)cccc4Cl)n3)nc2c1`: the MIC (usually the lowest concentration that inhibits growth of the organism) with Escherichia coli [1] is more than 32 µg/mL; with Escherichia coli [2], 32 µg/mL; in the data set on Escherichia coli [5], more than 32 µg/mL; in the data set with Escherichia coli [7], more than 32 µg/mL. The IC50 (commonly the concentration that inhibits the measured activity by half) in [3] is more than 300000 nM; in data set [4], 41 nM; in the data set on Klebsiella pneumoniae it was 100 nM; in data set [6] it was 19 nM; in data set [8], 1800 nM.

Turning to `CC[C@H]1OC(=O)[C@H](C)C(=O)[C@H](C)[C@@H](O[C@@H]2O[C@H](C)C[C@H](N(C)C)[C@H]2O)[C@](C)(OC)C[C@@H](C)C(=O)[C@H](C)[C@H]2N(CCCCn3cnc(-c4cccnc4)c3)C(=O)O[C@]12C` [TELITHROMYCIN], the values for the MIC in the data set with Escherichia coli [9] and in the data set on Escherichia coli [10] were 8 µg/mL (≈ 9.85 µM) and 0.25 µg/mL (≈ 0.308 µM), respectively.

For the compound `CC[C@H]1OC(=O)[C@H](C)[C@@H](O[C@H]2C[C@@](C)(OC)[C@@H](O)[C@H](C)O2)[C@H](C)[C@@H](O[C@@H]2O[C@H](C)C[C@H](N(C)C)[C@H]2O)[C@](C)(O)C[C@@H](C)C(=O)[C@H](C)[C@@H](O)[C@]1(C)O` [ERYTHROMYCIN], the MIC in the data set on Escherichia coli [9] is 32 µg/mL (≈ 43.6 µM); against Escherichia coli [10], 0.5 µg/mL (≈ 0.681 µM).

In the case of `CO[C@H]1/C=C/O[C@@]2(C)Oc3c(C)c(O)c4c(O)c(c(/C=N/N5CCN(C)CC5)c(O)c4c3C2=O)NC(=O)/C(C)=C\C=C\[C@H](C)[C@H](O)[C@@H](C)[C@@H](O)[C@@H](C)[C@H](OC(C)=O)[C@@H]1C` [RIFAMPIN], the MIC was found to be 8 µg/mL (≈ 9.72 µM) against Escherichia coli [9] and 0.125 µg/mL (≈ 0.152 µM) against Escherichia coli [10].

For `COc1ccc2sc(CNc3nncc(-c4c(Cl)cccc4Cl)n3)nc2c1`, the MIC with Escherichia coli [1], in the data set on Escherichia coli [2], against Escherichia coli [5] and with Escherichia coli [7] was more than 32 µg/mL throughout. Besides, the IC50 in data set [3] is more than 300000 nM; in data set [4] it was 1200 nM; with Klebsiella pneumoniae, 2300 nM; in data set [6], 130 nM; in [8] it was 13000 nM.

`OCCOc1ccc2sc(CNc3nncc(-c4c(Cl)cccc4Cl)n3)nc2c1`: the minimum inhibitory concentration (MIC) was 32 µg/mL with Escherichia coli [1], 0.5 µg/mL in the data set with Escherichia coli [2], more than 32 µg/mL with Escherichia coli [5] and 16 µg/mL (≈ 35.7 µM) against Escherichia coli [7]. Besides, the Activity in the data set with HepG2 was more than 32 µg/mL. Further, the IC50 in [6] turned out to be 18 nM.

With `COc1cccc(OC)c1-c1cnnc(NCc2nc3ccccc3s2)n1`, the inhibition result in the data set with Escherichia coli [11] and in the data set with Escherichia coli [13] was “Active” throughout. Also, the Ki (commonly a measure of affinity in units of concentration, obtained from inhibition or displacement) in data set [12] was determined as 2500 nM. The IC50 in data set [6] was 2000 nM.

On to `O=C(COc1ccc2sc(CNc3nncc(-c4c(Cl)cccc4Cl)n3)nc2c1)NCCO`, for which the MIC in the data set with Escherichia coli [1] is 16 µg/mL; in the data set on Escherichia coli [2], 2 µg/mL; against Escherichia coli [5], more than 32 µg/mL; with Escherichia coli [7], more than 32 µg/mL; with Escherichia coli [16] it was more than 32 µg/mL. Besides, the Activity in the data set with HepG2 was more than 32 µg/mL. For the same compound, the inhibition result in the data set on Escherichia coli [14] and with Escherichia coli [15] was “Active” throughout. Besides, the 50% inhibitory concentration (IC50) in data set [3] is more than 300000 nM; in data set [4], 76 nM; in the data set with Klebsiella pneumoniae it was 150 nM; in [6], 49 nM; in data set [8], 1900 nM.

`Oc1ccc2sc(CNc3nncc(-c4c(O)ccc5ccccc45)n3)nc2c1`: the MIC is 2 µg/mL in the data set on Escherichia coli [1], 0.063 µg/mL in the data set on Escherichia coli [2], more than 32 µg/mL with Escherichia coli [5] and 2 µg/mL (≈ 4.98 µM) in the data set with Escherichia coli [7]. Further, the Activity with HepG2 came to 20 µg/mL. The IC50 in [3] is more than 300000 nM; in data set [4] it was 41 nM; with Klebsiella pneumoniae, 85 nM; in data set [6], 20 nM; in data set [8] it was 1300 nM.

As to `CN(C)CCOc1ccc2sc(CNc3nncc(-c4c(Cl)cccc4Cl)n3)nc2c1`, the MIC is 16 µg/mL in the data set with Escherichia coli [1], 4 µg/mL in the data set with Escherichia coli [2], more than 32 µg/mL in the data set with Escherichia coli [5] and 32 µg/mL (≈ 67.3 µM) with Escherichia coli [7]. For the same compound, in the data set with HepG2, the Activity is more than 32 µg/mL. Moreover, the IC50 in data set [6] came out at 82 nM.

As to `CO[C@@H]1[C@@H](OC(N)=O)[C@@H](O)[C@H](Oc2ccc3c(O)c(NC(=O)c4ccc(O)c(CC=C(C)C)c4)c(=O)oc3c2C)OC1(C)C` [NOVOBIOCIN], the MIC with Escherichia coli [9] came to 32 µg/mL (≈ 52.2 µM); with Escherichia coli [10], 0.5 µg/mL (≈ 0.816 µM).

Regarding `COc1ccc2sc(CNc3nncc(-c4c(C)cccc4O)n3)nc2c1`, the MIC was more than 32 µg/mL with Escherichia coli [1], 8 µg/mL with Escherichia coli [2], more than 32 µg/mL in the data set on Escherichia coli [5] and more than 32 µg/mL with Escherichia coli [7]. The IC50 in [3] was more than 300000 nM; in data set [4], 160 nM; in the data set on Klebsiella pneumoniae, 430 nM; in [6], 69 nM; in [8] it was 9800 nM.

As for `NCC(=O)NCCOc1ccc2sc(CNc3nncc(-c4c(Cl)cccc4Cl)n3)nc2c1`, the MIC was 32 µg/mL in the data set with Escherichia coli [1], 4 µg/mL in the data set with Escherichia coli [2], more than 32 µg/mL in the data set on Escherichia coli [5] and 32 µg/mL (≈ 63.4 µM) against Escherichia coli [7]. The compound further gave an Activity in the data set with HepG2 of 18 µg/mL. The compound further came in with an IC50 in [6] of 100 nM.
